Measurements reported in ChEMBL document CHEMBL4152264, “Design, synthesis, antiproliferative activity and docking studies of quinazoline derivatives bearing 2,3-dihydro-indole or 1,2,3,4-tetrahydroquinoline as potential EGFR inhibitors” (Eur J Med Chem, 2018).

Assays:
PC-3 = experiment: Antiproliferative activity against human PC3 cells after 72 hrs by MTT assay; type: functional, cell-based; details: PC-3, 72 h
How it was run: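 Cells grown in MEM with 10% FBS. About 4×10³ cells per well seeded and incubated 24 h at 37 °C, 5% CO₂. Compounds added at indicated final concentrations for 72 h. MTT at 5 µg/mL final for 4 h at 37 °C. Formazan dissolved in DMSO, absorbance read at 492 nm with 630 nm reference. Tested three times; IC50 is the mean of two determinations.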

MCF7 = experiment: Antiproliferative activity against human MCF7 cells after 72 hrs by MTT assay; type: functional, cell-based; details: MCF7, 72 h
A549 = experiment: Antiproliferative activity against human A549 cells after 72 hrs by MTT assay; type: functional, cell-based; details: A549, 72 h
[1] = Solubility of the compound in water; type: physicochemical; details: buffer

Structure (SMILES)	IC50 (PC-3) [µM]	IC50 (MCF7) [µM]	IC50 (A549) [µM]	solubility [1]
O=C(/C=C/CN1CCCC1)Nc1cc2c(N3CCCc4ccccc43)ncnc2cc1O[C@@H]1CCOC1	5.78	4.25	6.51	
COc1cc2ncnc(N3CCCc4ccccc43)c2cc1NC(=O)C=C(C)C	6.13	6.87	5.41	Insoluble
O=C(/C=C/CN1CCC(CO)CC1)Nc1cc2c(N3CCc4ccccc43)ncnc2cc1O[C@@H]1CCOC1	3.31	4.69	3.67	
CC/C=C/C(=O)Nc1cc2c(N3CCCc4ccccc43)ncnc2cc1OC	6.31	2.87	5.03	Insoluble
C/C=C/C(=O)Nc1cc2c(N3CCCc4ccccc43)ncnc2cc1O[C@@H]1CCOC1	9.35	5.93	10.8	Insoluble
CCN(CC)C/C=C/C(=O)Nc1cc2c(N3CCc4ccccc43)ncnc2cc1OC	3.69	1.99	1.69	
O=C(/C=C/CN1CCCCC1)Nc1cc2c(N3CCCc4ccccc43)ncnc2cc1O[C@@H]1CCOC1	3.63	4.45	3.67	
CC/C=C/C(=O)Nc1cc2c(N3CCc4ccccc43)ncnc2cc1O[C@@H]1CCOC1	9.59	8.84	10.9	Insoluble
CN(C)C/C=C/C(=O)Nc1cc2c(N3CCCc4ccccc43)ncnc2cc1O[C@@H]1CCOC1	4.17	2.85	2.32	
CCN(CC)C/C=C/C(=O)Nc1cc2c(N3CCCc4ccccc43)ncnc2cc1O[C@@H]1CCOC1	4.27	3.87	5.65	
O=C(/C=C/CN1CCC(CO)CC1)Nc1cc2c(N3CCCc4ccccc43)ncnc2cc1O[C@@H]1CCOC1	5.46	4.96	5.3	
COc1cc2ncnc(N3CCc4ccccc43)c2cc1NC(=O)/C=C/CN(C)C	2.19	3.37	2.04	
COc1cc2ncnc(N3CCCc4ccccc43)c2cc1NC(=O)/C=C/CN1CCN(C)CC1	6.26	8.56	7.83	
COc1cc2ncnc(N3CCc4ccccc43)c2cc1NC(=O)/C=C/CN1CCN(C)CC1	9.18	6.43	5.36	
COc1cc2ncnc(N3CCCc4ccccc43)c2cc1NC(=O)/C=C/CN1CCCC1	1.74	3.19	2.23	
CCN(CC)C/C=C/C(=O)Nc1cc2c(N3CCc4ccccc43)ncnc2cc1O[C@@H]1CCOC1	5.78	4.98	5.22	
CN1CCN(C/C=C/C(=O)Nc2cc3c(N4CCc5ccccc54)ncnc3cc2O[C@@H]2CCOC2)CC1	4.21	5.35	6.09	
COc1cc2ncnc(N3CCCc4ccccc43)c2cc1NC(=O)/C=C/CN1CCC(CO)CC1	7.15	5.74	6.97	
COc1cc2ncnc(N3CCCc4ccccc43)c2cc1NC(=O)/C=C/CN1CCCCC1	5.78	3.93	2.88	
O=C(/C=C/CN1CCCC1)Nc1cc2c(N3CCc4ccccc43)ncnc2cc1O[C@@H]1CCOC1	1.51	2.31	2.23	
COc1cc2ncnc(N3CCc4ccccc43)c2cc1NC(=O)/C=C/CN1CCOCC1	8.29	8.45	9.25	
CN1CCN(C/C=C/C(=O)Nc2cc3c(N4CCCc5ccccc54)ncnc3cc2O[C@@H]2CCOC2)CC1	9.45	7.18	5.87	
CCN(CC)C/C=C/C(=O)Nc1cc2c(N3CCCc4ccccc43)ncnc2cc1OC	6.89	5.31	6.41	
O=C(/C=C/CN1CCCCC1)Nc1cc2c(N3CCc4ccccc43)ncnc2cc1O[C@@H]1CCOC1	4.51	1.89	4.66	
